GPR7 antag – blocks human GPR7 receptor signaling; P48145; GPR7-expressing cells, fluorescence antagonist assay; inhibition, % at 4.4 µM; 290,000 tested, 1.1% active; AID 1861; in the data active means inhibition above about 16%, passing the limit was not always enough;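 further: cells stimulated with the agonist NPW; 0% = agonist with vehicle and 100% = vehicle without agonist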
Target sequence (P48145 whole entry, looked up): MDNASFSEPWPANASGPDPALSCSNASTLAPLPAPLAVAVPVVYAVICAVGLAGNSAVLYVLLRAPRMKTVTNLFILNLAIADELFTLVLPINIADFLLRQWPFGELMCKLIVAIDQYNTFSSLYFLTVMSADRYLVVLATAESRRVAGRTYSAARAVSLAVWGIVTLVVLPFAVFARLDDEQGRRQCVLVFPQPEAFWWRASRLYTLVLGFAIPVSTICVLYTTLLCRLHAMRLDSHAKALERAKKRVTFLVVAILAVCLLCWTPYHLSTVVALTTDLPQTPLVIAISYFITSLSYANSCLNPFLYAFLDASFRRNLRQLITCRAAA
NS3 helicase inh – blocks Hepatitis C virus NS3 helicase unwinding | NS3 helicase DNA unwinding, Cy5 molecular beacon fluorescence | inhibition, % at 10.9 µM | 290,000 tested, 0.56% active | AID 1800;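 active means inhibition above the mean of all tested compounds plus 3 SD, set per campaign, cut at about 35% in these data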;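 further: 0% = DMSO wells and 100% = thioflavine S control wells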
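Control set: DMSO versus 110 µM thioflavine S; Material: NS3 helicase fragment of HCV; Measured by: Cy5 fluorescence at 0 and 60 min, beacon hairpin quenching; Read-out basis: percent inhibition from t60/t0 fluorescence ratio; Times: reaction time 60 min, 25 °C; Repeats: single replicate; Compound dosing: single dose, 10.9 µM nominal final, DMSO 0.8% final.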
ZTA DNA inh – counter-screen for EBNA-1 inhibitors: inhibitors of Epstein-Barr virus ZTA | inhibition, % at 11 µM | ZTA-DNA binding, fluorescence polarization | 320,000 tested, 0.15% active | P03206 | AID 2234; in the data active means inhibition above about 33%
Target sequence (P03206 whole entry, looked up): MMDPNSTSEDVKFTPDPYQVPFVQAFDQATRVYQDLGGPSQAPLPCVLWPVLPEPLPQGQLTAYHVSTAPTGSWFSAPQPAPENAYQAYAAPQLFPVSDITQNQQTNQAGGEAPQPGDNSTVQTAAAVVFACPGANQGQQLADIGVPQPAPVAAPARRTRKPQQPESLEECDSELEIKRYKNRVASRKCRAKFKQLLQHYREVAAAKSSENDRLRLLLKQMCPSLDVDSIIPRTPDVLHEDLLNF
EBV gp42 block – inhibitors of Epstein-Barr virus glycoprotein 42; Fluorescence polarization binding assay, mP read-out; inhibition, % (tested at 21.74 µM); 220,000 tested, 0.42% active; AID 1085; in the data active means inhibition above about 50%
EBNA-1 inhibitor – blocks EBNA-1 binding to DNA | EBNA-1 DNA binding, fluorescence polarization | inhibition, % at 14.8 µM | 300,000 tested, 0.34% active | AID 1950; in the data active means inhibition above about 28%
core dimer inh – blocks dimerization of HCV core protein; 300,000 tested, 0.33% active; inhibition, % at 5 µM; TR-FRET GST/Flag-core106 dimerization, 1536-well;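 active means inhibition above the mean of all tested compounds plus 3 SD, set per screening campaign, cut at about 45% in these data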
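Assay system – GST-tagged and Flag-tagged HCV core protein residues 1-106 · Quantity – core106 proteins, GST 13.5 nM and Flag 17 nM · Benchmarks – unlabelled core106 and no-GST-core106 wells · Read-out basis – percent inhibition of core106 dimerization signal · Detection – time-resolved FRET, ex 340 nm, em 617 and 671 nm · Schedule – 4 h at 22.5 °C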
GPR7 antag cf – confirmation of human GPR7 antagonists. GPR7-expressing cells, calcium fluorescence antagonist mode. inhibition, % at 4.4 µM. AID 1952. shares compounds with GPR7 antag. 2,400 tested, 52% active; in the data active means inhibition above about 24%;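 further: stimulated with the GPR7 agonist NPW; 0% = agonist plus vehicle and 100% = vehicle alone without agonist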
MCHR1 antagonist – antagonizes human MCHR1, a GPR7 antagonist counter-screen. shares compounds with GPR7 antag. MCHR1-expressing cells, fluorescence antagonist assay. inhibition, % at 4.4 µM. 2,400 tested, 62% active; in the data active means inhibition above about 22%;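 further: 0% = vehicle with agonist and 100% = vehicle without agonist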
* marks the source's active call; other numbers are inactive results; nt = not tested or not shown. Compounds with a hit are over-represented: about 2.3% of the library has one in this group of screens.

SMILES	GPR7 antag	NS3 helicase inh	ZTA DNA inh	EBV gp42 block	EBNA-1 inhibitor	core dimer inh	GPR7 antag cf	MCHR1 antagonist
CCc1ccc(NC(=O)C2CCCN(S(=O)(=O)c3ccc4c(c3)CC(C)N4C(C)=O)C2)cc1 (centres undefined)	-6	-20	16	nt	5	18	nt	nt
Cc1nc(NC(C)c2ccccc2)c2c3c(sc2n1)CCC3 (centres undefined)	27*	-2	4	-7	5	1	28*	29*
CCOC(=O)c1ccc(N2CCCCC2)c(NS(=O)(=O)c2ccc(C)cc2)c1	25*	-11	3	2	-7	7	15	62*
CC(=O)c1ccc(OCC(O)CN(C)CCOc2ccc(Br)cc2)cc1 (centres undefined)	23*	-18	8	nt	-6	-8	37*	55*
Cc1cccc(C)c1NC(=O)CN(C)CC(=O)Nc1ccccc1Oc1ccccc1	32*	-8	-17	2	-14	2	26*	26*
COC/C=C/C1=CC2=CC(=O)C(C)(OC(=O)C3CCCC3)C(=O)C2=CO1 (centres undefined)	nt	nt	19	-8	9	7	nt	nt
C=CCNC(=O)CN1C(=O)NC(C)(c2ccc(OC)cc2)C1=O (centres undefined)	-4	4	2	nt	0	-2	nt	nt
COc1cc(OC)c(S(=O)(=O)N2CCCCC2)cc1S(=O)(=O)N1CCCCC1	48*	3	0	-4	2	1	46*	21
CCOC(=O)c1[nH]cnc1C(=O)Nc1ccccc1OC	-1	-6	-7	2	-12	2	nt	nt
Cc1cc(Cl)c(S(=O)(=O)N2CCCCCC2)cc1OCC(=O)NC1CCCCC1	32*	-1	15	3	9	4	61*	58*
Cc1ccccc1OCC(O)CNC1CCC(NCC(O)COc2ccccc2C)CC1 (centres undefined)	77*	-85	-3	nt	-11	-7	83*	80*
Cc1cc(NC(=O)c2ccc(Br)c([N+](=O)[O-])c2)no1	22*	-13	-4	-20	-2	3	0	4
CC(Nc1nc(N2CCCCC2)nc2ccccc12)c1ccccc1 (centres undefined)	24*	-39	-12	0	0	-2	30*	57*
NC(=S)N=Nc1c(O)[nH]c2c(Br)cc(Br)cc12	34*	2	7	-13	-20	1	9	28*
CCNC(=O)/C(C#N)=C/c1c(N(Cc2ccccc2)Cc2ccccc2)nc2ccccn2c1=O	-8	-8	-19	-21	6	19	nt	nt
COc1ccc(NC(=O)CSc2nnc(Cc3cccs3)n2C)cc1	nt	nt	-11	nt	-13	1	nt	nt
COc1ccc(NC2CC(=O)N(C(C)C)C2=O)cc1 (centres undefined)	24*	11	-4	-9	-13	-2	-2	9
CN(C)c1cccc(C(=O)NCc2ccc3c(c2)OCO3)c1	36*	-19	0	nt	1	0	2	16
COc1ccc(N2C(=O)/C(=C3/C=CC=CN3C)SC2=S)cc1	24*	5	10	-12	0	-9	-9	5
COc1cccc(-c2ccc(NC(=O)C3CCCN(CCCn4nc(C)cc4C)C3)cc2)c1 (centres undefined)	6	-35	15	nt	-12	-4	nt	nt
CCN(C(=O)COC(=O)Cn1cnc2c1c(=O)n(C)c(=O)n2C)C1CCS(=O)(=O)C1 (centres undefined)	29*	-2	2	nt	-9	0	10	12
Cc1noc(C)c1COC(=O)CCN1c2ccccc2Sc2ccccc21	-4	3	9	-7	-11	13	nt	nt
CCOC(=O)c1ccc(N2N=C(C)/C(=C/C=C/c3ccco3)C2=O)cc1	-14	14	-17	0	2	4	nt	nt
COc1cc2c(cc1NC(=O)CSc1nnc(Cc3cccs3)n1Cc1ccco1)oc1ccccc12	-5	-3	2	-12	11	11	nt	nt
CCOC(=O)C1(CCOc2ccccc2)CCN(Cc2cccc(OC)c2OC)CC1	32*	-38	-14	nt	0	-18	24*	54*
SMILES	GPR7 antag	NS3 helicase inh	ZTA DNA inh	EBV gp42 block	EBNA-1 inhibitor	core dimer inh	GPR7 antag cf	MCHR1 antagonist
COc1ccccc1CNC(=O)CSc1nc(-c2ccccc2)cn1N	27*	-7	-5	-22	-12	-7	-10	8
CC1(C)C=Cc2c(c3c(c4c(=O)c(-c5ccc(O)cc5)coc24)OC(C)(C)CC3)O1	-15	3	0	-1	-7	7	nt	nt
CCc1ccc(-c2nc(CN3CCC(C(=O)N4CCN(c5ccccn5)CC4)CC3)c(C)o2)cc1	-5	-69	-10	-10	1	3	nt	nt
CCCCN(CCCC)CCNC(=O)c1cn(C)c2ccc(S(=O)(=O)N3CCCC3)cc2c1=O	3	7	8	nt	-5	3	nt	nt
c1ccc(CNc2ncnc3c2cnn3Cc2ccccc2)cc1	28*	-14	-10	-5	4	0	53*	51*
N=C1CCCN1c1ccccc1O	-9	-9	-5	-17	0	-5	nt	nt
N#Cc1ccc(S(=O)(=O)N2CCCN(c3ccc(C(F)(F)F)cn3)CC2)cc1	24*	-14	-2	-12	-3	0	19	8
COc1cc(C(=S)N2CCOCC2)ccc1OC(=O)c1cc(OC)c(OC)c(OC)c1	-4	-4	2	nt	-2	3	nt	nt
Cc1nn(Cc2c(Cl)cccc2Cl)c(C)c1N	-15	-11	-4	-7	0	-6	nt	nt
CN(C)Cc1c(C(=O)N/N=C/c2ccccc2OCc2c(F)cccc2Cl)nnn1-c1nonc1N	35*	-26	14	nt	-17	23	34*	66*
NS(=O)(=O)c1ccc(CNS(=O)(=O)c2ccc3ccccc3c2)cc1	4	0	0	nt	0	2	nt	nt
CC(=O)N1CN(C2CCCC2)Cc2c1sc1c2CCCC1	24*	1	8	-8	7	0	17	13
N#Cc1ccccc1N1CCN(C(=O)c2ccc(NC(=O)c3ccc(Br)o3)cc2)CC1	nt	nt	-18	nt	2	33	nt	nt
CNC(=O)/C(C#N)=C/c1c(N(Cc2ccccc2)Cc2ccccc2)nc2c(C)cccn2c1=O	39*	-2	19	-26	14	15	23	49*

Assay outcomes as filed in PubChem BioAssay.
